Results pooled from the literature.
Each line is one published result; the experiments were not run side by side.
Cell line: SN12C
Effect on: cell growth or viability

COc1ccc(-c2ccc(-c3ccc(C(=N)N)nc3)s2)cc1Cl — GI50: 1.79 µM
COc1ccc(C(=O)/C=C/c2ccc(Cl)c(Cl)c2)cc1S(N)(=O)=O — GI50 (SRB; 48 h): 1.4 µM
COc1cccc(Oc2ccccc2NC(=O)CNC(=O)c2cccc3ccccc23)c1 — GI50 (SRB; 48 h): 1.45 µM
COc1cc(-c2ccc(-c3ccc(C(=N)N)nc3)s2)cc(OC)c1OC — GI50: 2.05 µM
Cc1cc(C)n(C(=S)[S][Au][PH](CCCCCC[PH]([Au][S]C(=S)n2nc(C)cc2C)(c2ccccc2)c2ccccc2)(c2ccccc2)c2ccccc2)n1 — GI50: 0.479 µM
COc1ccc(C(=O)/C=C/c2cccc(Br)c2)cc1S(N)(=O)=O — inhibition (SRB; 10 µM): 179%
S=C([S][Au-][P+](CCCCCC[P+]([Au-][S]C(=S)n1cccn1)(c1ccccc1)c1ccccc1)(c1ccccc1)c1ccccc1)n1cccn1 — GI50: 1.95 µM
CC[C@@]1(O)C(=O)OCc2c1cc1n(c2=O)Cc2cc3ccccc3nc2-1 — GI50 (SRB): 0.02 µM
